Measurements from ChEMBL document CHEMBL1817567, “Design of benzimidazole- and benzoxazole-2-thione derivatives as inhibitors of bacterial hyaluronan lyase” (Eur J Med Chem, 2011).
≈ marks a conversion by molar mass, not a printed value. Calls of active or inactive are those of the source. The rule behind the calls is not given here.

Key:
[1] = biological target: T1, Hyaluronidase (Bos taurus) (UniProt Q8SQG8+Q5E985); assay: Inhibition of bovine testes hyaluronidase at 460 uM after 30 mins at pH 5 by turbidimetric analysis; assay type: protein assay
[2] = biological target: T1, Hyaluronidase (Bos taurus); assay: Inhibition of bovine testes hyaluronidase at 3800 uM after 30 mins at pH 5 by turbidimetric analysis; assay type: protein assay
[3] = biological target: T1, Hyaluronidase (Bos taurus); assay: Inhibition of bovine testes hyaluronidase at 130 uM after 30 mins at pH 5 by turbidimetric analysis; assay type: protein assay
Streptococcus agalactiae [4] = assay: Inhibition of Streptococcus agalactiae 4755 hyaluronidase at 3800 uM after 30 mins at pH 5.0 by turbidimetric analysis
Method in brief: (§1)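 SagHyal4755 (2.9 ng) with BSA and hyaluronan (2 mg/ml stock) in citrate–phosphate/NaCl buffer pH 5.0, 3.8% DMSO final, 30 min at 37 °C. Stopped by alkaline 2.5% CTAB, then 20 min at 25 °C. Residual-substrate turbidity read at 600 nm; no-inhibitor sample = 100%, no-enzyme sample = 0% activity. Enzyme-free compound controls were run.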

[5] = biological target: T1, Hyaluronidase (Bos taurus); assay: Inhibition of bovine testes hyaluronidase at 150 uM after 30 mins at pH 5 by turbidimetric analysis; assay type: protein assay
[6] = biological target: T1, Hyaluronidase (Bos taurus); assay: Inhibition of bovine testes hyaluronidase at 200 uM after 30 mins at pH 5 by turbidimetric analysis; assay type: protein assay
[7] = biological target: T1, Hyaluronidase (Bos taurus); assay: Inhibition of bovine testes hyaluronidase at 80 uM after 30 mins at pH 5 by turbidimetric analysis; assay type: protein assay
[8] = biological target: T1, Hyaluronidase (Bos taurus); assay: Inhibition of bovine testes hyaluronidase at 180 uM after 30 mins at pH 5 by turbidimetric analysis; assay type: protein assay
[9] = biological target: T1, Hyaluronidase (Bos taurus); assay: Inhibition of bovine testes hyaluronidase at 170 uM after 30 mins at pH 5 by turbidimetric analysis; assay type: protein assay
[10] = Aqueous solubility of the compound in water; assay type: physicochemical
Method in brief: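 Turbidity at 600 nm of test compound in DMSO added to citrate–phosphate buffer (pH 5 and pH 7.4), water and BSA (0.2 mg/ml stock), at various concentrations, read against a water reference. Enzyme testing used only concentrations showing no turbidity.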

[11] = biological target: T1, Hyaluronidase (Bos taurus); assay: Inhibition of bovine testes hyaluronidase at 49 uM after 30 mins at pH 5 by turbidimetric analysis; assay type: protein assay
[12] = biological target: T1, Hyaluronidase (Bos taurus); assay: Inhibition of bovine testes hyaluronidase at 4200 uM after 30 mins at pH 5 by turbidimetric analysis; assay type: protein assay
[13] = biological target: T1, Hyaluronidase (Bos taurus); assay: Inhibition of bovine testes hyaluronidase at 100 uM after 30 mins at pH 5 by turbidimetric analysis; assay type: protein assay
[14] = biological target: T1, Hyaluronidase (Bos taurus); assay: Inhibition of bovine testes hyaluronidase at 2000 uM after 30 mins at pH 5 by turbidimetric analysis; assay type: protein assay
[15] = biological target: T1, Hyaluronidase (Bos taurus); assay: Inhibition of bovine testes hyaluronidase at 380 uM after 30 mins at pH 5 by turbidimetric analysis; assay type: protein assay
[16] = biological target: T1, Hyaluronidase (Bos taurus); assay: Inhibition of bovine testes hyaluronidase at 190 uM after 30 mins at pH 5 by turbidimetric analysis; assay type: protein assay
[17] = biological target: T1, Hyaluronidase (Bos taurus); assay: Inhibition of bovine testes hyaluronidase at 63 uM after 30 mins at pH 5 by turbidimetric analysis; assay type: protein assay
[18] = Inhibition of Streptococcus agalactiae 4755 hyaluronidase at pH 7.4 after 3 hrs by turbidimetric analysis
Method in brief: (§2)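 Same turbidimetric hyaluronan-lyase assay at pH 7.4 (citrate–phosphate/NaCl): SagHyal4755 2.9 ng, hyaluronan (2 mg/ml stock), BSA, 3.8% DMSO final, 3 h at 37 °C. CTAB (2.5%, in 0.5 M NaOH) precipitation, 20 min at 25 °C, A600. Activity scaled between no-inhibitor and no-enzyme samples.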

[19] = biological target: T1, Hyaluronidase (Bos taurus); assay: Inhibition of bovine testes hyaluronidase at 400 uM after 30 mins at pH 5 by turbidimetric analysis; assay type: protein assay
Streptococcus agalactiae [20] = assay: Inhibition of Streptococcus agalactiae 4755 hyaluronidase at 63 uM after 30 mins at pH 5.0 by turbidimetric analysis; method in brief: as §1
[21] = Inhibition of Streptococcus agalactiae 4755 hyaluronidase at pH 5.0 after 30 mins by turbidimetric analysis; method in brief: as §1
Streptococcus agalactiae [22] = assay: Inhibition of Streptococcus agalactiae 4755 hyaluronidase at 2000 uM after 3 hrs at pH 7.4 by turbidimetric analysis; method in brief: as §2
Streptococcus agalactiae [23] = assay: Inhibition of Streptococcus agalactiae 4755 hyaluronidase at 170 uM after 30 mins at pH 5.0 by turbidimetric analysis; method in brief: as §1
Streptococcus agalactiae [24] = assay: Inhibition of Streptococcus agalactiae 4755 hyaluronidase at 180 uM after 30 mins at pH 5.0 by turbidimetric analysis; method in brief: as §1
Streptococcus agalactiae [25] = assay: Inhibition of Streptococcus agalactiae 4755 hyaluronidase at 460 uM after 30 mins at pH 5.0 by turbidimetric analysis; method in brief: as §1
Streptococcus agalactiae [26] = assay: Inhibition of Streptococcus agalactiae 4755 hyaluronidase at 190 uM after 30 mins at pH 5.0 by turbidimetric analysis; method in brief: as §1
Streptococcus agalactiae [27] = assay: Inhibition of Streptococcus agalactiae 4755 hyaluronidase at 80 uM after 30 mins at pH 5.0 by turbidimetric analysis; method in brief: as §1
Streptococcus agalactiae [28] = assay: Inhibition of Streptococcus agalactiae 4755 hyaluronidase at 200 uM after 3 hrs at pH 7.4 by turbidimetric analysis; method in brief: as §2
Streptococcus agalactiae [29] = assay: Inhibition of Streptococcus agalactiae 4755 hyaluronidase at 130 uM after 30 mins at pH 5.0 by turbidimetric analysis; method in brief: as §1
Streptococcus agalactiae [30] = assay: Inhibition of Streptococcus agalactiae 4755 hyaluronidase at 2000 uM after 30 mins at pH 5.0 by turbidimetric analysis; method in brief: as §1
Streptococcus agalactiae [31] = assay: Inhibition of Streptococcus agalactiae 4755 hyaluronidase at 4200 uM after 3 hrs at pH 7.4 by turbidimetric analysis; method in brief: as §2
Streptococcus agalactiae [32] = assay: Inhibition of Streptococcus agalactiae 4755 hyaluronidase at 4200 uM after 30 mins at pH 5.0 by turbidimetric analysis; method in brief: as §1

T1 sequence (Q5E985 whole entry, looked up): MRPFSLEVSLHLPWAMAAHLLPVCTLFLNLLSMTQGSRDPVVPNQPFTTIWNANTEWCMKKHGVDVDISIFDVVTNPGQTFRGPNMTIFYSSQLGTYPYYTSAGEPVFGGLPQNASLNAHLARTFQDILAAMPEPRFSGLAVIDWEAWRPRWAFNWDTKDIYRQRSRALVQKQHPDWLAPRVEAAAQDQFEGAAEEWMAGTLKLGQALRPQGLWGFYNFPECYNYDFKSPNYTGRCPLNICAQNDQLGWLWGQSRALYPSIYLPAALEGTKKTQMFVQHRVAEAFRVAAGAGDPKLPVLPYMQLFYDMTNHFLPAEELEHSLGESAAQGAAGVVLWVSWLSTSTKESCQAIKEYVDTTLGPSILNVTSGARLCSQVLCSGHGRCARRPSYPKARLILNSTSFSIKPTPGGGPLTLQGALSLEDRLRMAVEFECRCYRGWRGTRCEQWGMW
T1 sequence (Q8SQG8 whole entry, looked up): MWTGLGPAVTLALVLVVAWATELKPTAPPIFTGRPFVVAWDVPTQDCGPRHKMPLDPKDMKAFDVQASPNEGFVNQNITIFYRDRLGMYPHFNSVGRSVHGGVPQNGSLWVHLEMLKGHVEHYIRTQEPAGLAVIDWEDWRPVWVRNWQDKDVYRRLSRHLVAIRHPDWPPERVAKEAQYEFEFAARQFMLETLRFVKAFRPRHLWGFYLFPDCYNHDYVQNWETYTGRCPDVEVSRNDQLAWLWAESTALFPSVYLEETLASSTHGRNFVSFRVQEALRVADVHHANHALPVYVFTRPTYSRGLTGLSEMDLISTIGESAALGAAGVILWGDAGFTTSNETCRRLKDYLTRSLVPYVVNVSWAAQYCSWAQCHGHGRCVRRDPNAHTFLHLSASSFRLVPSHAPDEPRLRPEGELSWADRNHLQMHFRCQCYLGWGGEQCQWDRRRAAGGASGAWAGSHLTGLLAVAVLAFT

Row | SMILES | inhibition [1] | inhibition [2] | inhibition [3] | inhibition [5] | inhibition [6] | inhibition [7] | inhibition [8] | inhibition [9] | solubility [10] | inhibition [11] | inhibition [12] | inhibition [13] | inhibition [14] | inhibition [15] | inhibition [16] | inhibition [17] | IC50 [18] | inhibition [19] | also measured
1 | Sc1nc2ccccc2o1 | inactive | inactive | inactive | inactive | inactive | inactive | inactive | inactive | 3800 µM (≈ 575 µg/mL) | inactive | inactive | inactive | inactive | inactive | inactive | inactive | 2540 µM | inactive | inhibition (Streptococcus agalactiae [4]): 42%
2 | CCCCCCCCCCCCCCCC(=O)n1c(=S)oc2ccccc21 | inactive | inactive | inactive | inactive | inactive | inactive | inactive | inactive | 63 µM (≈ 24.5 µg/mL) | inactive | inactive | inactive | inactive | inactive | inactive | inactive | 17 µM | inactive | inhibition (Streptococcus agalactiae [20]): 23%
3 | CCCCCC(=O)n1c(=S)[nH]c2ccccc21 | inactive | inactive | inactive | inactive | inactive | inactive | inactive | inactive | 170 µM (≈ 42.2 µg/mL) | inactive | inactive | inactive | inactive | inactive | inactive | inactive | 16 µM | inactive | inhibition (Streptococcus agalactiae [23]): 14%
4 | O=C(/C=C/c1ccccc1)n1c(=S)oc2ccccc21 | inactive | inactive | inactive | inactive | inactive | inactive | inactive | inactive | 80 µM (≈ 22.5 µg/mL) | inactive | inactive | inactive | inactive | inactive | inactive | inactive | – | inactive | inhibition (Streptococcus agalactiae [27]): 9%; inhibition (Streptococcus agalactiae [28]): 36%
5 | CCCCCC(=O)n1c(=S)oc2ccccc21 | inactive | inactive | inactive | inactive | inactive | inactive | inactive | inactive | 130 µM (≈ 32.4 µg/mL) | inactive | inactive | inactive | inactive | inactive | inactive | inactive | 29 µM | inactive | inhibition (Streptococcus agalactiae [29]): 51%
6 | CC(=O)n1c(=O)oc2ccccc21 | inactive | inactive | inactive | inactive | inactive | inactive | inactive | inactive | 2000 µM (≈ 354 µg/mL) | inactive | inactive | inactive | inactive | inactive | inactive | inactive | 1470 µM | inactive | inhibition (Streptococcus agalactiae [30]): inactive
7 | CCn1c(S)nc2ccccc21 | inactive | inactive | inactive | inactive | inactive | inactive | inactive | inactive | 4200 µM (≈ 749 µg/mL) | inactive | inactive | inactive | inactive | inactive | inactive | inactive | – | inactive | inhibition (Streptococcus agalactiae [31]): 28%; inhibition (Streptococcus agalactiae [32]): 19%

More lines, main results first:

Row | inhibition [1] | inhibition [2] | inhibition [3] | inhibition [5] | inhibition [6] | inhibition [7] | inhibition [8] | inhibition [9] | solubility [10] | inhibition [11] | inhibition [12] | inhibition [13] | inhibition [14] | inhibition [15] | inhibition [16] | inhibition [17] | IC50 [18] | inhibition [19] | SMILES | also measured
8 | inactive | inactive | inactive | inactive | inactive | inactive | inactive | inactive | – | inactive | inactive | inactive | inactive | inactive | inactive | inactive | – | inactive | COC(=O)c1ccc2oc(=S)[nH]c2c1 | IC50 [21]: 1300 µM; inhibition (Streptococcus agalactiae [22]): 27%
9 | inactive | inactive | inactive | inactive | inactive | inactive | inactive | inactive | 180 µM (≈ 37.1 µg/mL) | inactive | inactive | inactive | inactive | inactive | inactive | inactive | 26 µM | inactive | CCC(=O)n1c(=S)[nH]c2ccccc21 | inhibition (Streptococcus agalactiae [24]): 4%
10 | inactive | inactive | inactive | inactive | inactive | inactive | inactive | inactive | 460 µM (≈ 88.4 µg/mL) | inactive | inactive | inactive | inactive | inactive | inactive | inactive | 17 µM | inactive | CC(=O)n1c(=S)[nH]c2ccccc21 | inhibition (Streptococcus agalactiae [25]): 20%
11 | inactive | inactive | inactive | inactive | inactive | inactive | inactive | inactive | 190 µM (≈ 41.9 µg/mL) | inactive | inactive | inactive | inactive | inactive | inactive | inactive | 20 µM | inactive | CCCC(=O)n1c(=S)[nH]c2ccccc21 | inhibition (Streptococcus agalactiae [26]): 7%
